In publication PMC6263940 (Nature chemical biology, 2018):

Legend:
ABHD12 [1] = target: T1, ABHD12 (Mus musculus, UniProt Q99LR1); experiment: Competitive gel-based ABPP with JJH350 probe in mouse brain membrane proteome; assay type: biochemical; conditions: for activity against ABHD12 (in words): gel-based competitive ABPP, mouse brain membrane proteome
T1 sequence (Q99LR1 1-398): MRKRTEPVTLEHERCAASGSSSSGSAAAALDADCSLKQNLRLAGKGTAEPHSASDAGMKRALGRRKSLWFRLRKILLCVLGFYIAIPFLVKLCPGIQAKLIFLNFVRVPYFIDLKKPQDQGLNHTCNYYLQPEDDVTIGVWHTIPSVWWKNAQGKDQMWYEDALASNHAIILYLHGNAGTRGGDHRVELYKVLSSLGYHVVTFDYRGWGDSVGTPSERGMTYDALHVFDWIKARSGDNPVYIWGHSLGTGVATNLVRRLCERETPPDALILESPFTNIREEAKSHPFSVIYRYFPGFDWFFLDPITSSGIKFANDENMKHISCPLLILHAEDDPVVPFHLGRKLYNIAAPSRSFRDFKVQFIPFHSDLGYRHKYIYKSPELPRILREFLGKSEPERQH

ABHD12 [2] = target: T1, ABHD12; experiment: Lyso-PS hydrolysis assay with membrane lysates of ABHD12-transfected cells; assay type: biochemical
In short: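 Membrane lysate of ABHD12-transfected cells in DPBS incubated with 17:1 lyso-PS (100 μM final) for 20 min at 37 °C. Quenched in 2:1 CHCl₃/MeOH with 15:0 FFA internal standard. Activity is the LC-MS 17:1 FFA/15:0 FFA peak-area ratio minus mock-transfected membrane activity. IC50 fitted as log(inhibitor) vs normalized response.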

ABHD12 [3] = target: T1, ABHD12; experiment: Competitive ABPP with FP-Rh probe, lysates of ABHD12-transfected cells; assay type: biochemical; conditions: hit compound tested at 10 μM
In short: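 Mouse ABHD12 expressed in HEK293F cells by PEI transfection (48 h, 37 °C, 5% CO₂). Membranes prepared by hypotonic lysis, sonication, 100,000 × g pelleting and a high-salt wash, then resuspended in DPBS. Lysate (1 mg/mL) pre-exposed to hit compound, then labelled with FP-Rh (1 μM final, 45 min, 37 °C). Gel band intensity is read relative to control (100%).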

ABHD12 [4] = target: T1, ABHD12; experiment: Ex vivo gel-based competitive ABPP; assay type: in vivo; conditions: mice, 60 mg/kg, 4 h
mice = experiment: Two-week daily dosing, overt signs of toxicity; assay type: in vivo, mouse; conditions: adult mice, 30 mg/kg daily, p.o., two weeks
[5] = Measurement of drug concentration in brain and blood of mice; assay type: in vivo, mouse; conditions: 4 h, at 60 mg/kg (i.p.) approximated exposures observed with DO264
In short: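 Tissues harvested 4 h after dosing. Brain homogenised in 4 volumes of water per weight; cardiac-puncture blood quenched 1:4 in acetonitrile. Samples diluted 1000–2000-fold in 50% ACN and spiked into blank C57BL/6J brain homogenate or blood, alongside serially diluted calibration standards. After vortexing and centrifugation (4 °C, 15 min), supernatant diluted 5-fold in water and quantified by LC/MS/MS.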

ABHD12 [6] = target: T2, ABHD12 (Homo sapiens, UniProt Q8N2K0); experiment: ABPP-SILAC; assay type: cell-based; conditions: 1 μM, 4 h, THP-1 cells
T2 sequence (Q8N2K0 1-398): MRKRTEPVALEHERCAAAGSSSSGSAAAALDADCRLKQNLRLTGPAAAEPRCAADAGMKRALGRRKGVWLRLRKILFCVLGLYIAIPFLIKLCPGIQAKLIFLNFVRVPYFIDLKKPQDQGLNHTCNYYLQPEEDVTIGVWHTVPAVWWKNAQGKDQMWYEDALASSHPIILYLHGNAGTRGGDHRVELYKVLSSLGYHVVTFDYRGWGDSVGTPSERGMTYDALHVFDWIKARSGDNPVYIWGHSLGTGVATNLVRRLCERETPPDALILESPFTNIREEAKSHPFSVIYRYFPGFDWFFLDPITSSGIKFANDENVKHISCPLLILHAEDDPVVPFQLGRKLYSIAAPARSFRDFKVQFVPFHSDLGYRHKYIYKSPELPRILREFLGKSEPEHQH
In short: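 Heavy- or light-labelled THP-1 cells (30 million) differentiated with PMA (150 ng/mL final) for 24 h, washed, then kept a further 24 h in fresh SILAC medium. Light cells treated with test compound and heavy cells with DMSO, 4 h at 37 °C. Sonicated whole-cell proteomes (2 mg/mL) labelled separately with FP-biotin 1 μM, 30 min, room temperature, then combined for quantitative MS.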

LCMV clone 13 = conditions: mouse, in vivo, ip, 30 mg/kg
ABHD12 [7] = target: T2, ABHD12; experiment: In situ treatment of THP-1 cells, competitive gel-based ABPP with JJH350 probe; assay type: cell-based; conditions: 1 μM, 4 h in situ
In short: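 Whole THP-1 cells exposed to test compound or DMSO for 4 h at 37 °C, 5% CO₂, then washed twice with ice-cold DPBS. Proteome (1 mg/mL) labelled with JJH350 (2 μM final, 45 min, 37 °C), clicked by CuAAC and resolved on gel. ABHD12 band intensity is expressed relative to the control-treated sample, set to 100%.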

[8] = tested on: serine hydrolases in THP-1 cells; experiment: ABPP-SILAC; assay type: cell-based, human; conditions: 1 μM, 4 h, THP-1 cells
THP-1 cells = experiment: Targeted LC-MS of; assay type: cell-based, human; conditions: DO264 0.001-1 μM, (S)-DO271 1 μM, 4 h
In short: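 THP-1 cells (6 million in 10 mL) incubated with test compound or DMSO for 4 h at 37 °C, 5% CO₂. Cells washed twice with ice-cold DPBS and stored at −80 °C, then analysed by targeted LC-MS metabolomics for lyso-PS and PS species.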

ABHD12 [9] = target: T1, ABHD12; experiment: Covalent labelling of mouse brain ABHD12 visualized by CuAAC with Rh-N3; assay type: biochemical; conditions: 45 min, 37 °C

Structure (SMILES): CN(C(=S)Nc1cccnc1)C1CCN(c2nccc(Oc3ccc(OC(F)(F)F)cc3Cl)c2Cl)CC1 [DO276, N-3-pyridyl-N’-methyl-N’-(1-[3-chloro-4-{2-chloro-4-(trifluoromethoxy)phenoxy}pyridine-2-yl]piperidin-4-yl)thiourea]
- IC50 (ABHD12 [1]): 1100 nM

Structure (SMILES): FC(F)(F)c1cnc(N2CCC(NC(=S)Nc3cccnc3)CC2)c(Cl)c1 [DO130, N-3-pyridyl-N’-[1-{3-chloro-5-(trifluoromethyl)pyridin-2-yl}piperidin-4-yl]thiourea]
- IC50 (ABHD12 [2]): 1300 nM
- activity in LC/MS-based lyso-PS hydrolysis secondary assay (ABHD12 [2]; hit compound tested at 10 μM): showed activity
- activity in competitive ABPP secondary assay (FP-Rh probe) (ABHD12 [3]): showed activity

Structure (SMILES): O=C(Nc1cccnc1)NC1CCN(c2nccc(Oc3ccc(OC(F)(F)F)cc3Cl)c2Cl)CC1 [DO277, N-3-pyridyl-N’-(1-[3-chloro-4-{2-chloro-4-(trifluoromethoxy)phenoxy}pyridine-2-yl]piperidin-4-yl)urea]
- IC50 (ABHD12 [1]): 170 nM

Structure (SMILES): FC(F)(F)Oc1ccc(Oc2ccnc(N3CCC[C@H](NC(=S)Nc4cccnc4)C3)c2Cl)c(Cl)c1 [(S)-DO271, (S)-N-3-pyridyl-N’-(1-[3-chloro-4-{2-chloro-4-(trifluoromethoxy)phenoxy}pyridine-2-yl]piperidin-3-yl)thiourea]
- brain ABHD12 activity, ex vivo analysis with JJH350 probe (ABHD12 [4]): did not block
- overt signs of toxicity, such as weight loss or behavioral distress (mice): neither compound produced overt signs of toxicity
- exposure compared with DO264 (in words) [5]: lower exposure
- effect on ABHD12 activity (in words) (ABHD12 [6]): did not affect
- activity against ABHD12 (in words) (ABHD12 [1]): inactive
- fraction of treated ABHD12(−/−) mice that died prior to sacrifice at day 10 (LCMV clone 13): 30-40%
- ABHD12 activity in THP-1 cells by competitive gel-based ABPP (in words) (ABHD12 [7]): unaffected
- effect on activity of other serine hydrolases [8]: did not affect
- lyso-PS content of THP-1 cells (THP-1 cells): did not alter

Structure (SMILES): C#Cc1ccc(Oc2ccnc(N3CCC(NC(=S)Nc4cccnc4)CC3)c2Cl)c(Cl)c1 [DO274, N-3-pyridyl-N’-(1-[3-chloro-4-{2-chloro-4-(ethynyl)phenoxy}pyridine-2-yl]piperidin-4-yl)thiourea]
- ABHD12 inhibitory activity (in words) (ABHD12 [2]): potent ABHD12 inhibitory activity
- covalent modification of ABHD12 (ABHD12 [9]): did not show evidence of covalent modification

Structure (SMILES): Cc1cnc(N2CCN(NC(=S)Nc3cccnc3)CC2)c(Cl)c1 [DO127, N-3-pyridyl-N’-[1-{3-chloro-5-(methyl)pyridin-2-yl}piperazine-4-yl]thiourea]
- activity against ABHD12 (in words) (ABHD12 [1]): no activity
